Assay results taken from ChEMBL document CHEMBL1133012, “QSAR based on biological microcalorimetry” (J Med Chem, 2000).

Experiments:
Escherichia coli [1] = test: Observed diffusion coefficient in organic solvent for Escherichia coli; type: ADME, organism-based; design: unit not given here
In short: (§1)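 Partition coefficient by Taylor-Aris diffusion in the same cells as the screen. Cells from a liquid-nitrogen ampule were put in 25 mL 1/4 Ringer's solution; 15 mL of this was diluted with a further 24 mL 1/4 Ringer's. Water bath held at 298.15 K. Carrier pumped at least 10 min or to stable baseline before first injection. Retention time and half-height peak width taken from dispersion curve. At least two replicates per solute.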

[2] = Partition coefficient was obtained using Taylor-Aris diffusion process.; type: ADME; settings: E. coli cells; in short: as §1
Escherichia coli [3] = test: Potency against Escherichia coli was determined microcalorimetrically at the dose of 2.619 uMol/L; type: functional, organism-based
Escherichia coli [4] = test: Normal diffusion coefficient in water for Escherichia coli; type: ADME, organism-based; design: unit not given here; in short: as §1

With `CC(C)(C)c1ccc(C(=O)NNC(=O)c2ccccc2)cc1` the Dobs (Escherichia coli [1]) was 15.1, the logP [2] was -0.799 and the Log D50 (Escherichia coli [3]) was 3.21. It also gave a DW (Escherichia coli [4]) of 17.5.
`COc1ccc(C(=O)NNC(=O)c2ccccc2)cc1` gave a Dobs (Escherichia coli [1]) of 8.98, a logP [2] of -1 and a Log D50 (Escherichia coli [3]) of 2.6. For the same compound, the DW (Escherichia coli [4]) was 9.86.
`O=C(NNC(=O)c1ccc(Br)cc1)c1ccccc1` showed a Dobs (Escherichia coli [1]) of 11.9, a logP [2] of -0.879 and a Log D50 (Escherichia coli [3]) of 2.73. For the same compound, the DW (Escherichia coli [4]) was 13.47.
Compound `Cc1ccc(C(=O)NNC(=O)c2ccccc2)cc1` has a Dobs (Escherichia coli [1]) of 11.02, a logP [2] of -0.956 and a Log D50 (Escherichia coli [3]) of 2.54. It also gave a DW (Escherichia coli [4]) of 12.24.
`O=C(NNC(=O)c1ccccc1)c1ccccc1` gave a Dobs (Escherichia coli [1]) of 9.2, a logP [2] of -1.09 and a Log D50 (Escherichia coli [3]) of 2.28. It also gave a DW (Escherichia coli [4]) of 9.94.
With `O=C(NNC(=O)c1ccc([N+](=O)[O-])cc1)c1ccccc1` the Dobs (Escherichia coli [1]) was 10.15, the logP [2] was -1.14 and the Log D50 (Escherichia coli [3]) was 2.38. For the same compound, the DW (Escherichia coli [4]) was 10.879.
Work on `O=C(NNC(=O)c1ccc(-c2ccccc2)cc1)c1ccccc1` yielded a Dobs (Escherichia coli [1]) of 14.6, a logP [2] of -0.787 and a Log D50 (Escherichia coli [3]) of 3.24. The DW (Escherichia coli [4]) was 16.98.
In the case of `CCCCCc1ccc(C(=O)NNC(=O)c2ccccc2)cc1`, the Dobs (Escherichia coli [1]) is reported as 17.3, the logP [2] is reported as -0.652 and the Log D50 (Escherichia coli [3]) is reported as 3.05. The DW (Escherichia coli [4]) was 21.15.
